Screening data: PubChem, several laboratories
JNK3 inh = blocks human JNK3 kinase activity. P53779. purified JNK3 kinase activity, HTS. inhibition, % at 8 µM. actives 0.61% (n = 60,000). AID 746; in the data active means inhibition above about 17%;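 further: 0% = DMSO and 100% = reference inhibitor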
Target sequence (P53779 whole entry, looked up): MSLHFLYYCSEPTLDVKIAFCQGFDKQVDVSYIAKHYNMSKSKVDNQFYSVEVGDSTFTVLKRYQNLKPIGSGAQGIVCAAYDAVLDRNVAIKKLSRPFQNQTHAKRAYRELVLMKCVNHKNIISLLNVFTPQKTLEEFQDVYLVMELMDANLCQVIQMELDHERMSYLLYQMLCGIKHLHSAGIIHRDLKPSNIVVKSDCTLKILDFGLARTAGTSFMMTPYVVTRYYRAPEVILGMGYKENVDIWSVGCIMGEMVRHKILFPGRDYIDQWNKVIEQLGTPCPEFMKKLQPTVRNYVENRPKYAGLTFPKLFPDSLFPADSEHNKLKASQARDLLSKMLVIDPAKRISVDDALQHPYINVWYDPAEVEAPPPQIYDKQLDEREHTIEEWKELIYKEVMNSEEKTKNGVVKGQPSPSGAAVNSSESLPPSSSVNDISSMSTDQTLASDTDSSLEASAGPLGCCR
D1 allo mod = allosteric modulators of human D1 dopamine receptor; B-score at 10 µM; AID 641; HEK293 D1, CRE-luciferase, dopamine EC30 potentiation; actives deviate in either direction; actives 5.9% (n = 58,000); P21728;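 active means luminescence count or its row- and column-corrected plate score outside the 99.7% band of the plate's sample wells, on either side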
SF-1 act = SF-1 (human) activation; Q13285; activation, % at 10 µM; CHO-K1 Gal4-SF-1 LBD luciferase reporter; % increase over DMSO SF-1-specific signal; actives 1.9% (n = 65,000);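 active means activation above the mean activation of all tested compounds plus 3 SD, cut at about 50% in these data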
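material = CHO-K1 cells with Gal4–hSF-1 LBD chimera plus Gal4-driven luciferase | compound = 10 µM single point, 1% DMSO | incubation = 20 h compound exposure at 37 °C after 1 h cell settling | measured by = SteadyLite luciferase luminescence | evaluation = percent activation relative to DMSO median and mock-transfected background | control set = DMSO negative control and −SF1 background wells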
RORa activator = RORA (human) activation; activation, % at 10 µM; P35398; actives 1.5% (n = 65,000); CHO-K1 Gal4-RORA LBD luciferase reporter, luminescence; percent increase over mock-subtracted basal signal; AID 560;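 active means activation above the mean of all tested compounds plus 3 SD, cut at about 49% in these data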;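 further: 0% = DMSO-treated RORA cells and 100% = added signal equal to DMSO minus mock-transfected cells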
HEK293 NFkB inh = inhibitors of the PMA/ionomycin-induced NF-kB reporter in HEK293 cells. HEK-293 NF-kB luciferase reporter, luminescence. inhibition, % at 3 µM. actives 0.21% (n = 62,000). AID 465;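 active means inhibition above the mean of all tested compounds plus 3 SD, cut at about 40% in these data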;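 further: 0% = stimulated DMSO wells and 100% = 10 µM reference inhibitor 5653914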
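System – HEK-293 cells with stable firefly luciferase reporter driven by four HIV NF-kB elements · Doses – one dose, 3 µM · Schedule – 1 h compound pre-incubation, 16 h PMA/ionomycin at 37 °C · Technique – luminescence from luciferase substrate reagent · Measure – percent inhibition normalized per plate to DMSO and reference-inhibitor controls · Replicates – tested once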
D1 mod confirm = confirmation of human D1 dopamine receptor allosteric modulators; luminescence at 10 µM; actives 88% (n = 2,200); shares compounds with D1 allo mod; HEK293 D1 CRE-luciferase, dopamine EC30 potentiation; stronger effect = higher value;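 active means luminescence in either of two replicates above the same-plate mean plus 3 SD of the low-dose dopamine control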
D1 ag no DA = secondary test of D1 modulators: activity without dopamine; shares compounds with D1 allo mod; HEK293 D1 CRE-luciferase, luminescence, no dopamine; stronger effect = higher value; luminescence at 10 µM; actives 0.8% (n = 1,900); in the data active means luminescence above about 3900
Isoprot counter = isoproterenol response counter-screen activity for D1 modulators | actives 63% (n = 2,200) | shares compounds with D1 allo mod | HEK293 D1 CRE-luciferase, isoproterenol EC30 counter-screen | calls only at 10 µM;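 active means luminescence in either replicate above plate mean of wells with a partly effective reference agonist dose plus 3 SD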;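 further: isoproterenol raises cAMP through native beta-adrenoceptor Gs so signal bypasses D1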
* marks the source's active call; other numbers are inactive results; i = inactive; . = no result given; + = active, no number. Hits are enriched below; roughly 7.9% of the tested compounds scored in any of these assays.

SMILES | JNK3 inh | D1 allo mod | SF-1 act | RORa activator | HEK293 NFkB inh | D1 mod confirm | D1 ag no DA | Isoprot counter
COc1cc(C)nc(NCc2ccccc2)n1 | 7.6 | 0.00774 | -11.9 | -1.2 | 12.1 | . | . | .
CC(=O)OCC[N+](C)(C)C | -0.2 | 6.24* | 3.9 | 20.1 | . | 6608* | 1464 | +
CCSc1nnc(NC(=O)Cc2ccc(OC)c(S(=O)(=O)N3CCOCC3)c2)s1 | 1.8 | . | 6.3 | -9.9 | 16.9 | . | . | .
Cc1sc2nc(SC(C)C)nc(N)c2c1C | -6.9 | 13.7* | 2.7 | -0.1 | -7.0 | 13552* | 1624 | +
CSc1nc2c(c(=O)n1C)SC(C)C2 (stereo not given) | -1.2 | 2.73 | -1.6 | 14.3 | 9.3 | . | . | .
COc1ccccc1-c1nnc(SCC(=O)Nc2nc(-c3ccccc3)cs2)n1C | -2.5 | 2.9* | 24.4 | 14.3 | 25.7 | 4120 | 1444 | i
COc1cc2c(cc1OC)/C(=C/C(=O)N1CCOCC1)NC(C)(C)C2 | -4.2 | 9.95* | -0.4 | 0.9 | 13.8 | 18680* | 1652 | +
CCOC(=O)Nc1c(O)ccc2oc(C)c(-c3ccccc3)c12 | -2.4 | -0.415 | -0.3 | 7.6 | 11.4 | . | . | .
CCCCCn1c(SCC(=O)OC)nc2c1c(=O)[nH]c(=O)n2C | 5.4 | 4.24* | 4.3 | -6.8 | 1.7 | 14176* | 1660 | i
Cc1cc(C)n(C(=O)CNC(=O)CCc2ccccc2)n1 | 0.6 | . | 0.1 | -20.6 | . | . | . | .
CCCCn1c(=NC(=O)c2cccnc2)c(C(=O)OCC)cc2c(=O)n3ccccc3nc21 | . | 6.99* | 3.7 | -6.5 | 15.7 | 11452* | 1452 | i
c1ccc(COc2ccc(Oc3nc(N4CCCCC4)nc(N4CCOCC4)n3)nn2)cc1 | -2.9 | 9.23* | -2.4 | -11.9 | 33.1 | 15844* | 1888 | +
Cc1ccc(-n2ncc3c(=O)n(-c4ccc(C)c(C)c4)c(C)nc32)cc1 | 0.3 | -0.696 | 7.2 | 0.2 | 14.3 | . | . | .
CCOc1ccccc1NC(=O)C1C2C=CC(O2)C1C(=O)O (stereo not given) | -0.1 | 4.75* | -1.7 | -22.8 | 13.7 | 5564 | 1628 | i
CCOC(=O)c1[nH]c2ccc(OC)cc2c1NC(=O)c1nonc1C | 3.5 | 8.71* | 3.2 | 3.0 | -2.0 | 12456* | . | +
CC1(C)NC(=O)N(CC(O)COC2CCCCC2)C1=O (stereo not given) | 4.3 | 0.072 | -2.2 | 1.1 | 17.7 | . | . | .
CCCS(=O)(=O)c1c(S(=O)(=O)CCC)c2cc(CC)ccn2c1C(=O)OC | -0.4 | 6.49* | -16.3 | -11.1 | -3.9 | 13540* | 1436 | +
COc1ccc(OC)c(-n2c(SCC(C)=O)nnc2-c2cccc(S(=O)(=O)N(C)C)c2)c1 | -5.0 | 3.83* | -9.8 | -11.3 | 13.6 | 6400 | 1712 | i
CCOC(=O)CNc1c(-c2ccc(O)cc2)nc2ccccn12 | 0.1 | 0.204 | 6.3 | 18.1 | 13.1 | . | . | .
Cn1c(=O)c2c(nc(N3CCCCC3)n2CCSc2nc3ccccc3s2)n(C)c1=O | 1.8 | -0.0997 | -11.2 | -0.5 | -3.2 | . | . | .
CCc1cccc(Nc2cc(C)nc3ncnn23)c1 | 3.3 | 0.169 | 8.1 | 9.4 | 5.4 | . | . | .
CC(C)(C)SCCNC(=O)c1ccc(NS(C)(=O)=O)cc1 | -5.5 | 0.775 | 22.6 | 21.1 | -6.0 | . | . | .
Cc1ccc(NC(=O)C2CCN(C(=O)NC3CCCCC3)CC2)cc1Cl | -4.5 | -0.921 | 0.6 | 1.5 | 12.8 | . | . | .
CCOC(=O)c1c(-c2ccc(C)o2)csc1NC(=O)CN1CCN(CC)CC1 | 7.0 | . | 16.6 | -5.7 | 8.0 | . | . | .
c1ccc(-c2nnc3ccc(N4CCC5(CC4)OCCO5)nn23)cc1 | -2.9 | 21.4* | 12.2 | -19.7 | 8.5 | 16736* | 1528 | +
SMILES | JNK3 inh | D1 allo mod | SF-1 act | RORa activator | HEK293 NFkB inh | D1 mod confirm | D1 ag no DA | Isoprot counter
COC(=O)c1cc(C)sc1NC(=O)c1cccnc1 | 0.1 | 5.44* | 9.3 | 7.8 | 13.4 | 16836* | 1548 | +
c1ccc(-n2c(-c3ccncc3)nnc2-c2cccs2)cc1 | 1.6 | 0.00931 | 3.5 | -11.3 | -1.5 | . | . | .
O=C(Cc1coc2ccc3ccccc3c12)N1CCN(c2ncccn2)CC1 | 3.0 | 0.573 | 7.6 | 1.7 | 1.4 | . | . | .
CCOc1ccc(-c2[nH]ncc2-c2ccc(OC)c(OC)c2)c(O)c1 | 12.2 | 5.23* | 20.0 | 11.8 | 33.0 | 13188* | 1944 | +
Clc1ccccc1Cn1nnc2c(N3CCCC3)ncnc21 | 0.3 | 3.76* | 11.0 | -19.0 | 15.0 | 13096* | 1612 | i
NC(=O)COc1ccc(NC(=O)OCc2ccccc2)cc1 | 1.8 | 5.64* | -15.5 | 4.8 | 9.1 | 10828* | 1812 | i
O=C(CSc1nnc(CNC(=O)c2cccs2)o1)NCCc1ccccc1 | . | -0.0834 | -0.4 | -8.9 | 9.0 | . | . | .
COc1ccc(-c2noc(CSc3ccccc3)n2)cc1OC | -2.9 | 9.38* | 68.2* | 38.1 | -4.3 | 8800* | 1600 | +
Cc1nc2sc3c(c2c(=O)[nH]1)CCC3 | 7.2 | 3.14* | -10.3 | 1.9 | 9.9 | 11308* | 1476 | i
CCCCc1nc2n[nH]c(N)c2c2c1CCC2 | -5.4 | 7.93* | -13.0 | -21.2 | 17.5 | 22688* | 1740 | +
Fc1cccc(Cl)c1-c1nnc2ccc(N3CCOCC3)nn12 | 5.8 | 15.7* | -15.6 | 7.0 | 6.2 | 10924* | 1424 | +
O=C1N(CN2CCC3(CC2)OCCO3)c2ccccc2C12OCCCO2 | 0.5 | -0.841 | -2.7 | -2.2 | 12.6 | . | . | .
Cc1csc(NC(=O)CSc2nnc(-c3ccncc3)o2)n1 | 0.1 | -0.9 | 21.1 | 38.0 | 1.3 | . | . | .
Nc1nc2sc3c(c2c(=O)s1)CCCC3 | 14.6 | 13.9* | 55.9* | 10.6 | 2.7 | 13312* | 1256 | +
Cc1cccc(C)c1N1C(=O)c2ccccc2C1=O | -7.2 | -0.195 | 1.8 | -8.0 | 15.6 | . | . | .
CS(=O)(=O)N(Cc1ccccc1)c1ccccn1 | 1.7 | -0.147 | -0.8 | 4.6 | -7.1 | . | . | .
CC(=O)OCP(C)(=O)COC(C)=O | 5.2 | 0.0281 | -14.6 | 8.1 | 15.7 | . | . | .
CC12C=CC3(CN(Cc4ccccc4)C(=O)C3C1C(=O)NCc1ccco1)O2 (stereo not given) | . | 0.558 | -1.8 | -6.0 | 5.2 | . | . | .
COc1ccc(-n2c(Cc3cccn3C)nnc2SCC(=O)Nc2ccccc2OC)cc1 | 3.5 | 0.555 | -2.8 | 1.9 | 14.7 | . | . | .
CC1CCCCC1n1c(=S)[nH]c2ccccc2c1=O (stereo not given) | . | 1.87 | -17.8 | -6.3 | 8.1 | . | . | .
